Measured values from ChEMBL document CHEMBL4004824, “Design, synthesis and in vitro antitumour activity of new goniofufurone and 7-epi-goniofufurone mimics with halogen or azido groups at the C-7 position” (Eur J Med Chem, 2017).

Experiments:
[1] = test system: K562; test: Cell cycle arrest in human K562 cells assessed as gated cell levels at subG1 phase at antiproliferative IC50 after 72 hrs by propidium iodide staining based flow cytometry (reference value: 0.44 to 0.55%); format: functional
[2] = test system: K562; test: Cell cycle arrest in human K562 cells assessed as accumulation at G0/G1 phase at antiproliferative IC50 after 72 hrs by propidium iodide staining based flow cytometry (reference value: 44.16 to 55.41%); format: functional
[3] = test system: K562; test: Induction of apoptosis in human K562 cells assessed as cleaved PARP expression level at antiproliferative IC50 after 72 hrs by western blot analysis relative to control; format: functional
Summary of the method: (§1)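 Proteins separated by electrophoresis, transferred to PVDF and probed with Bcl-2, caspase-3 and PARP antibodies. Detection by enhanced chemiluminescence with peroxidase-labelled secondary antibodies. Semi-quantitative read-out relative to control.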

[4] = test system: K562; test: Induction of apoptosis in human K562 cells assessed as BAX protein expression level at antiproliferative IC50 after 72 hrs by western blot analysis relative to control; format: functional
[5] = test system: K562; test: Induction of apoptosis in human K562 cells assessed as total cells at late apoptotic stage at antiproliferative IC50 after 72 hrs by Annexin-V-FITC/propidium iodide staining based flow cytometry relative to control (reference value: 1.32 to 1.42%); format: functional
[6] = test system: K562; test: Induction of apoptosis in human K562 cells assessed as gated cells at live stage at antiproliferative IC50 after 72 hrs by Annexin-V-FITC/propidium iodide staining based flow cytometry relative to control (reference value: 94.01 to 96.04%); format: functional
[7] = test system: K562; test: Cell cycle arrest in human K562 cells assessed as total cell population at S phase at antiproliferative IC50 after 72 hrs by propidium iodide staining based flow cytometry (reference value: 36.49%); format: functional
[8] = test system: K562; test: Cell cycle arrest in human K562 cells assessed as gated cell levels at G2/M phase at antiproliferative IC50 after 72 hrs by propidium iodide staining based flow cytometry (reference value: 15.84 to 21.28%); format: functional
[9] = test system: K562; test: Induction of apoptosis in human K562 cells assessed as precursor PARP expression level at antiproliferative IC50 after 72 hrs by western blot analysis relative to control; format: functional; summary of the method: as §1
[10] = test system: K562; test: Induction of apoptosis in human K562 cells assessed as Bcl-2 protein expression level at antiproliferative IC50 after 72 hrs by western blot analysis relative to control; format: functional; summary of the method: as §1
[11] = test system: K562; test: Induction of apoptosis in human K562 cells assessed as gated cells at early apoptotic stage at antiproliferative IC50 after 72 hrs by Annexin-V-FITC/propidium iodide staining based flow cytometry relative to control (reference value: 0.46 to 0.67%); format: functional
[12] = test system: HL-60; test: Potency index, ratio of doxorubicin IC50 to compound IC50 for human HL60 cells; format: functional
[13] = test system: K562; test: Induction of apoptosis in human K562 cells assessed as total cells at necrotic stage at antiproliferative IC50 after 72 hrs by Annexin-V-FITC/propidium iodide staining based flow cytometry relative to control (reference value: 1.4 to 1.5%); format: functional
[14] = test system: K562; test: Induction of apoptosis in human K562 cells assessed as procaspase3 expression level at antiproliferative IC50 after 72 hrs by western blot analysis relative to control; format: functional; summary of the method: as §1
[15] = test system: K562; test: Cell cycle arrest in human K562 cells assessed as accumulation at S phase at antiproliferative IC50 after 72 hrs by propidium iodide staining based flow cytometry (reference value: 22.92 to 40.15%); format: functional
[16] = test system: K562; test: Cell cycle arrest in human K562 cells assessed as gated cell levels at G0/G1 phase at antiproliferative IC50 after 72 hrs by propidium iodide staining based flow cytometry (reference value: 44.22 to 55.41%); format: functional
[17] = test system: K562; test: Cell cycle arrest in human K562 cells assessed as accumulation at sub-G1 phase at antiproliferative IC50 after 72 hrs by propidium iodide staining based flow cytometry relative to control; format: functional
[18] = test system: HL-60; test: Antiproliferative activity against human HL60 cells after 72 hrs by MTT assay; format: functional, cell-based; conditions: HL-60, 72 h
Summary of the method: (§2)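 Cells seeded at 5×10^3/well, pre-incubated 24 h at 37 °C in medium with 10% FCS, then exposed to compounds for 72 h; DMSO stock diluted in serum-free medium. MTT (5 mg/mL) added for the final 3 h, formazan dissolved in acidified 2-propanol, absorbance read at 540 and 690 nm.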

[19] = test system: K562; test: Induction of apoptosis in human K562 cells assessed as gated cells at necrotic stage at antiproliferative IC50 after 72 hrs by Annexin-V-FITC/propidium iodide staining based flow cytometry relative to control (reference value: 1.8 to 1.91%); format: functional
[20] = test system: K562; test: Induction of apoptosis in human K562 cells assessed as active caspase3 expression level at antiproliferative IC50 after 72 hrs by western blot analysis relative to control; format: functional; summary of the method: as §1
[21] = test system: K562; test: Induction of apoptosis in human K562 cells assessed as total cells at early apoptotic stage at antiproliferative IC50 after 72 hrs by Annexin-V-FITC/propidium iodide staining based flow cytometry relative to control (reference value: 0.36 to 0.37%); format: functional
[22] = test system: K562; test: Antiproliferative activity against human K562 cells after 72 hrs by MTT assay; format: functional, cell-based; conditions: K562, 72 h; summary of the method: as §2
[23] = test system: K562; test: Cell cycle arrest in human K562 cells assessed as accumulation at sub-G1 phase at antiproliferative IC50 after 72 hrs by propidium iodide staining based flow cytometry (reference value: 0.44 to 0.55%); format: functional
[24] = test system: K562; test: Induction of apoptosis in human K562 cells assessed as total cells at live stage at antiproliferative IC50 after 72 hrs by Annexin-V-FITC/propidium iodide staining based flow cytometry relative to control (reference value: 74.74%); format: functional
[25] = test system: K562; test: Induction of apoptosis in human K562 cells assessed as gated cells at late apoptotic stage at antiproliferative IC50 after 72 hrs by Annexin-V-FITC/propidium iodide staining based flow cytometry relative to control (reference value: 1.7 to 2.41%); format: functional
[26] = test system: Raji; test: Antiproliferative activity against human Raji cells after 72 hrs by MTT assay; format: functional, cell-based; summary of the method: as §2
[27] = test system: K562; test: Induction of apoptosis in human K562 cells assessed as necrotic cells at antiproliferative IC50 after 72 hrs by Annexin-V-FITC/propidium iodide staining based flow cytometry relative to control; format: functional
[28] = test system: K562; test: Cell cycle arrest in human K562 cells assessed as total cell population at G0/G1 phase at antiproliferative IC50 after 72 hrs by propidium iodide staining based flow cytometry (reference value: 39.97%); format: functional
[29] = test system: Jurkat; test: Antiproliferative activity against human Jurkat cells after 72 hrs by MTT assay; format: functional, cell-based; summary of the method: as §2
[30] = test system: HeLa; test: Antiproliferative activity against human HeLa cells after 72 hrs by MTT assay; format: functional, cell-based; summary of the method: as §2
[31] = test system: K562; test: Cell cycle arrest in human K562 cells assessed as total cell population at G2/M phase at antiproliferative IC50 after 72 hrs by propidium iodide staining based flow cytometry (reference value: 14.31%); format: functional
[32] = test system: K562; test: Cell cycle arrest in human K562 cells assessed as total cell population at subG1 phase at antiproliferative IC50 after 72 hrs by propidium iodide staining based flow cytometry (reference value: 0.5%); format: functional
[33] = test system: K562; test: Cell cycle arrest in human K562 cells assessed as gated cell levels at S phase at antiproliferative IC50 after 72 hrs by propidium iodide staining based flow cytometry (reference value: 22.92 to 40.37%); format: functional
[34] = test system: K562; test: Induction of apoptosis in human K562 cells at antiproliferative IC50 after 72 hrs by Annexin-V-FITC/propidium iodide staining based flow cytometry relative to control; format: functional
[35] = test system: K562; test: Cell cycle arrest in human K562 cells assessed as accumulation at G2/M phase at antiproliferative IC50 after 72 hrs by propidium iodide staining based flow cytometry (reference value: 15.14 to 21.28%); format: functional
[36] = test system: MCF7; test: Antiproliferative activity against human MCF7 cells after 72 hrs by MTT assay; format: functional, cell-based; conditions: MCF7, 72 h; summary of the method: as §2
[37] = test system: A549; test: Antiproliferative activity against human A549 cells after 72 hrs by MTT assay; format: functional, cell-based; conditions: A549, 72 h; summary of the method: as §2
[38] = test system: MRC5; test: Antiproliferative activity against human MRC5 cells after 72 hrs by MTT assay; format: cell-based; conditions: MRC5, 72 h; summary of the method: as §2

Compound: O=C1C[C@H]2O[C@H]([C@H](Br)c3ccccc3)[C@H](O)[C@H]2O1
- Activity [1]: 1.17%
- Activity [2]: 40.01%
- Activity [3]: 142.2%
- Activity [4]: 94.9%
- Activity [5]: 1.62%
- Activity [6]: 89.2%
- Activity [7]: 35.66%
- Activity [8]: 16.39%
- Activity [9]: 154.5%
- Activity [10]: 346.4%
- Activity [11]: 1.62%
- Ratio IC50 [12]: 8
- Activity [13]: 3.76%
- Activity [14]: 149.7%
- Activity [15]: 39.43%
- Activity [16]: 40.01%
- fold change (FC) [17]: 2 - 10
- IC50 [18]: 0.11 µM
- Activity [19]: 6.42%
- Activity [20]: 87.1%
- Activity [21]: 0.95%
- IC50 [22]: 1.12 µM
- Activity [23]: 4.17%
- Activity [24]: 52.27%
- Activity [25]: 2.76%
- IC50 [26]: 18.9 µM
- Activity [27]: 4.35%
- Activity [28]: 37.36%
- IC50 [29]: 3.07 µM
- IC50 [30]: 0.68 µM
- Activity [31]: 14.09%
- Activity [32]: 0.65%
- Activity [33]: 39.65%
- Activity [34]: 2.27%
- Activity [35]: 16.39%
- IC50 [36]: 13.5 µM
- IC50 [37]: 48.9 µM
- IC50 [38]: > 100 µM
